Experimental data taken from ChEMBL document CHEMBL1165904, “Design, synthesis and 3D-QSAR of beta-carboline derivatives as potent antitumor agents” (Eur J Med Chem, 2010).

Tests used:
Type in all cases: functional, cell-based
HepG2 = test: Cytotoxicity against human HepG2 cells by MTT assay
Outline: (§1)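 Tumour cells cultured in RPMI-1640 with 10% (v/v) fetal calf serum plus penicillin and streptomycin, at 37 °C, humidified 5% CO2. Compounds from DMSO stocks; final DMSO in medium 2% (v/v) or lower. Assay in 96-well microtitre cultures with MTT staining. IC50 taken as concentration causing 50% growth inhibition relative to untreated cells.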

HeLa = test: Cytotoxicity against human HeLa cells by MTT assay; outline: as §1
Bel-7402 = test: Cytotoxicity against human Bel7402 cells by MTT assay; outline: as §1
BGC-823 = test: Cytotoxicity against human BGC823 cells by MTT assay; outline: as §1
MCF7 = test: Cytotoxicity against human MCF7 cells by MTT assay; outline: as §1

Row | SMILES | IC50 (HepG2; read-out: IC50) [µM] | IC50 (HepG2; read-out: pIC50 (converted)) [µM] | IC50 (HeLa) [µM] | IC50 (Bel-7402) [µM] | IC50 (BGC-823) [µM] | IC50 (MCF7) [µM]
1 | CCn1c2cc(OCc3c(F)c(F)c(F)c(F)c3F)ccc2c2ccnc(C)c21 | 236 | 234 | 258 | 241 | 238 | 103
2 | CCCCCCCCOc1ccc2c3cc[n+](Cc4ccccc4)c(C)c3n(CCCc3ccccc3)c2c1 | 3.9 | 3.89 | 2.2 | 2 | 3.9 | 5.3
3 | Cc1c2[nH]c3ccccc3c2cc[n+]1Cc1ccccc1 | 69.5 | 69.2 | 69.2 | 74 | 77.4 | 89.2
4 | CCCCn1c2ccccc2c2cc(CO)nc(C)c21 | 128 | 129 | 100 | 122 | 127 | 107
5 | COc1ccc2c(c1)[nH]c1c(C)[n+](Cc3ccccc3)ccc12 | 54.6 | 55 | 77.6 | 64.2 | 67.4 | 76.2
6 | CCCCn1c2ccccc2c2cc(C(=O)NCCO)nc(-c3cc(OC)c(OC)c(OC)c3)c21 | – | – | > 200 | > 200 | – | 105
7 | Cc1c2[nH]c3ccccc3c2cc[n+]1CCCc1ccccc1 | 33 | 33.1 | 49.8 | 20.5 | 3.5 | 23.8
8 | CCCCn1c2cc(O)ccc2c2ccnc(C)c21 | 81.5 | 81.3 | 89.8 | 69.5 | 90.2 | 46.9
9 | CCCCOc1ccc2c3ccnc(C)c3n(CC(C)C)c2c1 | 12.1 | 12 | 20.8 | 42.5 | 12.1 | 7.2
10 | O=C(NCCO)c1cc2c3ccccc3n(CCCc3ccccc3)c2cn1 | > 200 | – | > 200 | > 200 | > 200 | > 200
11 | CCCCn1c2ccccc2c2cc(C(=O)NCCCCCCN)ncc21 | 95.8 | 95.5 | 53 | 58.5 | 110 | 42.8
12 | CCCCn1c2ccccc2c2cc(C(=O)OCC)nc(-c3cc(OC)c(OC)c(OC)c3)c21 | > 200 | – | > 200 | > 200 | – | > 200
13 | CCOc1ccc2c3cc[n+](Cc4ccccc4)c(C)c3n(CC)c2c1 | 14.3 | 14.5 | 2.2 | 12.6 | 9.2 | 8.1
14 | Cc1nccc2c3ccc(OC(C)C)cc3n(CCCc3ccccc3)c12 | 14.6 | 14.5 | 48.6 | 36.2 | 16.3 | 45.3
15 | CCCCOc1ccc2c3cc[n+](Cc4ccccc4)c(C)c3n(CC(C)C)c2c1 | 1.8 | 1.82 | 2.6 | 5.3 | 6.8 | 5.3
16 | NCCCCCCNC(=O)c1cc2c3ccccc3n(Cc3ccccc3)c2cn1 | 58.7 | 58.9 | 24.2 | 56.8 | 34.8 | 54.1
17 | Cc1nccc2c3ccc(O)cc3n(CCCc3ccccc3)c12 | 28.3 | 28.2 | 45.3 | 35.1 | 29.9 | 34.5
18 | O=Cc1cc2c3ccccc3n(Cc3ccc(F)cc3)c2cn1 | > 200 | – | > 200 | > 200 | > 200 | > 200
19 | CCCCn1c2ccccc2c2cc(C(=O)NCCO)nc(C)c21 | 140 | 141 | 80.4 | 90.6 | 45 | 97.3
20 | CCCCn1c2cc(OCC)ccc2c2ccnc(C)c21 | 43.3 | 43.7 | 32.1 | 36.1 | 37.2 | 12
21 | c1ccc(C[n+]2ccc3c(c2)[nH]c2ccccc23)cc1 | 77.3 | 77.6 | 85.4 | 65.1 | 91.8 | 91.3
22 | CCOC(=O)c1cc2c([nH]c3ccccc32)c(C)[n+]1Cc1ccccc1 | 53 | 52.5 | 101 | 56.2 | 55.3 | 44.9
23 | Cc1nccc2c3ccc(O)cc3n(CC(C)C)c12 | 116 | 115 | 68.3 | 114 | 140 | 96.9
24 | Cc1nccc2c3ccc(OCc4ccccc4)cc3n(CC(C)C)c12 | 22.2 | 22.4 | 50.5 | 26.8 | 36 | 54.1
